Reference: ChEMBL document CHEMBL1275565, “Minimal effects of ritonavir and efavirenz on the pharmacokinetics of raltegravir” (Antimicrob Agents Chemother, 2008)

Tests used:
Format in all cases: ADME, organism-based
[1] = Terminal half life in HIV-negative human at 400 mg, po administered as single dose; conditions: in vivo, read-out: beta t1/2 (converted)
Procedure, shortened: (§1)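 Healthy male volunteers; plasma raltegravir measured by validated reverse-phase HPLC-MS/MS (LLOQ 2 ng/ml, linear 2 to 1,000 ng/ml) and converted to nM. Each subject's profile was fit to a biexponential model (weighting 1/(predicted concentration)², Gauss-Newton minimization), with α-phase onset set by inspection. Phase t1/2 = ln(2)/α or β. Median differences were estimated by Hodges-Lehman with 90% CI.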

[2] = AUC (0 to infinity) in HIV-negative human at 400 mg, po administered as single dose followed by 4 days wash out period followed by efavirenz dosing at 600 mg, po bid for 14 days coadministered with compound at 400 mg, po on day 12; set-up: dose 400 mg, route oral, time infinity; conditions: plasma, in the assay text read “po qd for 14 days” for “po bid for 14 days”
Procedure, shortened: (§2)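 Efavirenz 600 mg orally once daily at bedtime for 14 days, with a single 400 mg oral raltegravir (double-blind vs placebo) alongside on day 12. Healthy males, all doses taken fasted. Plasma sampled at 0–72 h postdose as in the ritonavir study, but at 36 h instead of 32 h, and quantified by HPLC-MS/MS. Cmax by inspection; C12h at nominal 12 h; AUC0–∞ by linear/log trapezoidal plus extrapolation.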

[3] = Primary phase half life in HIV-negative human at 400 mg, po administered as single dose; conditions: in vivo, read-out: alphat1/2 (converted); procedure, shortened: as §1
[4] = Trough plasma concentration at 12 hrs in HIV-negative human at 400 mg, po administered as single dose; conditions: read-out: Cmin
Procedure, shortened: (§3)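 Period 1 of two crossover studies in healthy male volunteers: single 400 mg oral raltegravir alone. Plasma sampled 0–72 h postdose and assayed by validated reverse-phase HPLC-MS/MS (LLOQ 2 ng/ml, linear to 1,000 ng/ml), converted to nM (MW 444.4). Cmax by inspection; C12h from the nominal 12 h sample; AUC0–∞ by linear/log trapezoidal plus extrapolation from the last concentration/β.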

[5] = AUC (0 to infinity) in HIV-negative human at 400 mg, po administered as single dose followed by 4 days wash out period followed by […] coadministered with compound at 400 mg, po on day 14; set-up: dose 400 mg, time infinity, route oral; conditions: plasma
[6] = Tmax in HIV-negative human at 400 mg, po administered as single dose followed by 4 days wash out period followed by […] coadministered with compound at 400 mg, po on day 14; conditions: in vivo
[7] = Cmax in HIV-negative human at 400 mg, po administered as single dose followed by 4 days wash out period followed by efavirenz dosing at 600 mg, po bid for 14 days coadministered with compound at 400 mg, po on day 12; set-up: dose 400 mg, route oral; conditions: in vivo, in the assay text read “po qd for 14 days” for “po bid for 14 days”; procedure, shortened: as §2
[8] = Cmax in HIV-negative human at 400 mg, po administered as single dose followed by 4 days wash out period followed by […] coadministered with compound at 400 mg, po on day 14; set-up: dose 400 mg, route oral; conditions: in vivo
[9] = Cmax in HIV-negative human at 400 mg, po administered as single dose; set-up: dose 400 mg, route oral; conditions: in vivo; procedure, shortened: as §3
[10] = Primary phase half life in HIV-negative human at 400 mg, po administered as single dose followed by 4 days wash out period followed by ritonavir dosing at 100 mg, po bid for 16 days coadministered with compound at 400 mg, po on day 14; conditions: in vivo, read-out: alphat1/2 (converted); procedure, shortened: as §1
[11] = AUC (0 to infinity) in HIV-negative human at 400 mg, po administered as single dose; set-up: dose 400 mg, time infinity, route oral; conditions: plasma; procedure, shortened: as §3
[12] = Primary phase half life in HIV-negative human at 400 mg, po administered as single dose followed by 4 days wash out period followed by efavirenz dosing at 600 mg, po bid for 14 days coadministered with compound at 400 mg, po on day 12; conditions: in vivo, in the assay text read “po qd for 14 days” for “po bid for 14 days”, read-out: alphat1/2 (converted); procedure, shortened: as §1
[13] = Trough plasma concentration at 12 hrs in HIV-negative human at 400 mg, po administered as single dose followed by 4 days wash out period followed by efavirenz dosing at 600 mg, po bid for 14 days coadministered with compound at 400 mg, po on day 12; conditions: in the assay text read “po qd for 14 days” for “po bid for 14 days”, read-out: Cmin; procedure, shortened: as §2
[14] = Terminal half life in HIV-negative human at 400 mg, po administered as single dose followed by 4 days wash out period followed by ritonavir dosing at 100 mg, po bid for 16 days coadministered with compound at 400 mg, po on day 14; conditions: in vivo, read-out: beta t1/2 (converted); procedure, shortened: as §1
[15] = Trough plasma concentration at 12 hrs in HIV-negative human at 400 mg, po administered as single dose followed by 4 days wash out period followed by ritonavir dosing at 100 mg, po bid […] coadministered with compound at 400 mg, po on day 14; conditions: read-out: Cmin
Procedure, shortened: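 In healthy young males, ritonavir 100 mg twice daily for 14 days, with a single 400 mg oral raltegravir (double-blind vs placebo) given with the morning dose on day 14. All doses followed a moderate-fat meal. Cmax and Tmax by inspection at nominal times; C12h from the 12 h sample; AUC0–∞ by trapezoidal sum plus extrapolation.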

[16] = Terminal half life in HIV-negative human at 400 mg, po administered as single dose followed by 4 days wash out period followed by efavirenz dosing at 600 mg, po bid for 14 days coadministered with compound at 400 mg, po on day 12; conditions: in vivo, in the assay text read “po qd for 14 days” for “po bid for 14 days”, read-out: beta t1/2 (converted); procedure, shortened: as §1

Question: Which results are given for `Cc1nnc(C(=O)NC(C)(C)c2nc(C(=O)NCc3ccc(F)cc3)c(O)c(=O)n2C)o1` [RALTEGRAVIR]?
Answer: half-life [1]: 10.8 h; AUC(0-inf) [2]: 18.1 µM·h; half-life [3]: 0.98 h; concentration at 12 h [4]: 0.0771 µM; AUC(0-inf) [5]: 19.3 µM·h; Tmax [6]: 2 h; Cmax [7]: 6.45 µM; Cmax [8]: 7.23 µM; Cmax [9]: 9.57 µM; half-life [10]: 0.97 h; AUC(0-inf) [11]: 22.9 µM·h; half-life [12]: 0.95 h; concentration at 12 h [13]: 0.0625 µM; half-life [14]: 10 h; concentration at 12 h [15]: 0.0765 µM; half-life [16]: 9.1 h
